Test results: ChEMBL document CHEMBL1914355, “Discovery of new orally active prostaglandin D2 receptor antagonists” (Bioorg Med Chem, 2011)
pIC50, pKi: −log10 of the molar value. Values after ≈ are worked out from the molar mass of the structure shown.

Columns and labels:
[1] = target: Prostacyclin receptor (Homo sapiens, UniProt P43119); assay: Displacement of [3H]Iloprost from human prostanoid IP receptor expressed in CHO cells after 30 mins by liquid scintillation counting; type: cell-based
In short: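 Membranes from CHO cells stably expressing hIP were incubated with 5.0 nM [³H]iloprost and graded compound concentrations in 50 mM Tris-HCl (1 mM EDTA, 10 mM MgCl₂, pH 7.5) for 30 min at room temperature. Filters (GF/B) were washed with ice-cold Tris/NaCl pH 7.5, dried 60 min at 60 °C, and counted. Nonspecific binding used excess unlabeled iloprost. Ki = IC50/(1+[L]/Kd).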

[2] = Kinetic solubility of the compound; type: physicochemical; settings: read-out: Kinetic_solubility
[3] = target: T1, Prostaglandin D2 receptor (Homo sapiens, UniProt Q13258); assay: Antagonist activity at prostanoid DP receptor in human platelet rich plasma assessed as inhibition of PGD2-induced intracellular cAMP production after 10 mins by enzyme immunoassay; type: functional, cell-based; settings: in the assay text read “after 15 mins” for “after 10 mins”
T1 sequence (Q13258 whole entry): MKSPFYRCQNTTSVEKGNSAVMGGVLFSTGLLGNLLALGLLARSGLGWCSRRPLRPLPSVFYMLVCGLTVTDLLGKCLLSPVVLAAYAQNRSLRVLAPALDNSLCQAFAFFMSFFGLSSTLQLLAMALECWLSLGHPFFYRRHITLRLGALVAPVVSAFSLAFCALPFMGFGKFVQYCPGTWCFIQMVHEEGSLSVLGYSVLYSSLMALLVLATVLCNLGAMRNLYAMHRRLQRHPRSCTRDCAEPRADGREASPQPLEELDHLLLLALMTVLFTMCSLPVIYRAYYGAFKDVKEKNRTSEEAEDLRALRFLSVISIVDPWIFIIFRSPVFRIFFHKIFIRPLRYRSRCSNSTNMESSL
In short: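 Human PRP with EDTA (~10 mmol/L) was spun at 1500 G for 15 min. Platelets were resuspended in PPP at 5.0 × 10⁵/µL with IBMX (8 mmol/L final) and an EP3 antagonist, then held 5 min at 37 °C. Compound was added for 10 min at 37 °C, then PGD₂ (3 µmol/L final) for 15 min. TCA stop, tri-n-octylamine extraction, cAMP EIA. IC50 derived from inhibition ratio.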

[4] = target: T2, Prostaglandin D2 receptor (Mus musculus, UniProt P70263); assay: Displacement of [3H]-PGD2 from mouse DP receptor expressed in CHO cells after 20 mins by liquid scintillation counting; type: cell-based
T2 sequence (P70263 whole entry): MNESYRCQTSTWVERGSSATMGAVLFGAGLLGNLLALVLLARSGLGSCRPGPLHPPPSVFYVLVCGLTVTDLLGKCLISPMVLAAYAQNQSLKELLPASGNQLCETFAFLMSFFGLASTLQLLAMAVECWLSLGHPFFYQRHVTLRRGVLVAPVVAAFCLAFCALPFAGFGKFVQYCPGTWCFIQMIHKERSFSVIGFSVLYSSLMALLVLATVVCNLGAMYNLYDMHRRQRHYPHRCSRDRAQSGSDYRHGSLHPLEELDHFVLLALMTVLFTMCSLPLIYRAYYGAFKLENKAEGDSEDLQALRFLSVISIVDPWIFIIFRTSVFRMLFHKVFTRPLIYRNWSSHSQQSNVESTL
In short: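 CHO-mDP membranes were incubated with 2.5 nM [³H]PGD₂ and graded compound concentrations in 25 mM HEPES-NaOH (1 mM EDTA, 5 mM MgCl₂, 10 mM MnCl₂, pH 7.4) for 20 min at room temperature. Bound ligand was collected on GF/B filters and washed with ice-cold Tris/NaCl/0.01% BSA, pH 7.4. Nonspecific binding was defined with excess unlabeled PGD₂. IC50 came from the regression curve; Ki = IC50/(1+[L]/Kd).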

[5] = target: T2, Prostaglandin D2 receptor; assay: Antagonist activity at mouse prostanoid DP receptor expressed in CHO cells assessed as inhibition of PGD2-induced intracellular cAMP production after 10 mins by enzyme immunoassay; type: functional, cell-based
In short: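 CHO cells expressing mDP seeded at 1 × 10⁵ cells/well and grown 2 days. They were rinsed and preincubated ~10 min at 37 °C in MEM with 2 µM diclofenac, then ~10 min in assay medium (MEM, 0.1% BSA, 1 mM IBMX, 2 µM diclofenac). Compound plus 10 nM PGD₂ was added for 10 min at 37 °C. TCA stop, tri-n-octylamine/chloroform extraction, cAMP by EIA. IC50 taken from % of maximal cAMP rise without compound.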

[6] = Cmax in rat at 1 mg/kg, po administered as single dose; settings: in vivo
[7] = Half life in rat at 1 mg/kg, iv administered as single dose; type: ADME, organism-based; design: dose 1 mg/kg, route intravenous; settings: in vivo
In short: (§1)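 Fasted male rats (n = 3) received a single 1 mg/kg iv dose in 30% HP-β-CD with 5% DMSO and 1 eq NaHCO₃. Jugular blood was drawn into heparin before dosing and at 5, 15, 30 min and 1, 2, 4, 6, 8, 24 h. Plasma was obtained by centrifugation at 4 °C. Parameters came from the plasma concentration-time course.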

[8] = Oral bioavailability in rat at 1 mg/kg administered as single dose; type: ADME, organism-based; settings: in vivo
In short: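 Fasted male rats (n = 3) were given 1 mg/kg orally in 0.5% methylcellulose and 1 mg/kg iv in 30% HP-β-CD/5% DMSO/NaHCO₃, each as a single dose. Plasma from serial jugular samples was analysed. Bioavailability was derived from oral versus iv exposure, corrected for dose (D_po, D_iv).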

[9] = tested on: Cavia porcellus; assay: Inhibition of OVA-induced vascular permeability in Hartley guinea pig conjunctiva at 1 mg/kg, po administered 1 hr before antigen challenge measured after 30 mins; type: functional
In short: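 Male Hartley guinea pigs were sensitized ip with OVA (1 mg) plus inactivated B. pertussis. Two weeks later they were challenged topically with OVA (1%, 20 µL/eye), followed at once by Evans blue (20 mg/kg iv). Compound was given orally 1 h before challenge (n = 7). After 30 min the conjunctiva was removed, dye was extracted in DMF at 37 °C, and A620 was read against a standard curve. Dunnett's test was used.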

[10] = Volume of distribution at steady state in rat at 1 mg/kg, iv administered as single dose; type: ADME, organism-based; design: dose 1 mg/kg, route intravenous; settings: in vivo, read-out: Vdss; in short: as §1
[11] = AUC (0 to infinity) in rat at 1 mg/kg, iv administered as single dose; type: ADME, organism-based; design: time infinity, dose 1 mg/kg, route intravenous; settings: plasma
In short: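 Single IV dose of 1 mg/kg to fasted male rats (n = 3). Vehicle: 30% HP-b-CD containing 5% DMSO with NaHCO3 (1 eq). Jugular vein blood taken in heparinized syringe pre-dose and at 5, 15, 30 min and 1, 2, 4, 6, 8, 24 h. Plasma obtained by centrifugation at 4 °C and stored at -80 °C. AUC derived from the plasma concentration–time course.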

[12] = AUC (0 to infinity) in rat at 1 mg/kg, po administered as single dose; type: ADME, organism-based; design: time infinity, dose 1 mg/kg, route oral; settings: plasma
In short: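 Fasted male rats (n = 3) given a single oral dose of 1 mg/kg in 0.5% MC. Heparinized jugular vein blood sampled pre-dose and at 15, 30 min and 1, 2, 4, 6, 8, 24 h. Plasma separated by centrifugation at 4 °C and kept at -80 °C. AUC derived from the plasma concentration–time profile.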

[13] = Half life in rat at 1 mg/kg, po administered as single dose; type: ADME, organism-based; design: dose 1 mg/kg, route oral; settings: in vivo
In short: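 Fasted male rats (n = 3) received a single oral 1 mg/kg dose in 0.5% methylcellulose. Jugular blood was drawn into heparin before dosing and at 15, 30 min and 1, 2, 4, 6, 8, 24 h. Plasma was separated at 4 °C. Parameters came from the plasma concentration-time course.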

[14] = Total clearance in rat at 1 mg/kg, iv administered as single dose; type: ADME, organism-based; design: dose 1 mg/kg, route intravenous; settings: in vivo; in short: as §1
[15] = tested on: Cavia porcellus; assay: Inhibition of PGD2-induced vascular permeability in Hartley guinea pig conjunctiva at 0.1 mg/kg, po administered 1 hr before antigen challenge measured after 30 mins; type: functional
In short: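 Guinea pigs (n = 8) were dosed orally 1 h before topical PGD₂ challenge (20 µL/eye). 5% Evans blue (1 mL/kg iv) was given immediately after challenge. After 30 min the conjunctiva was excised and dye extracted in DMF at 37 °C, with absorbance read at 620 nm. Dunnett's test versus control.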

Chain of Prostacyclin receptor (P43119 whole entry): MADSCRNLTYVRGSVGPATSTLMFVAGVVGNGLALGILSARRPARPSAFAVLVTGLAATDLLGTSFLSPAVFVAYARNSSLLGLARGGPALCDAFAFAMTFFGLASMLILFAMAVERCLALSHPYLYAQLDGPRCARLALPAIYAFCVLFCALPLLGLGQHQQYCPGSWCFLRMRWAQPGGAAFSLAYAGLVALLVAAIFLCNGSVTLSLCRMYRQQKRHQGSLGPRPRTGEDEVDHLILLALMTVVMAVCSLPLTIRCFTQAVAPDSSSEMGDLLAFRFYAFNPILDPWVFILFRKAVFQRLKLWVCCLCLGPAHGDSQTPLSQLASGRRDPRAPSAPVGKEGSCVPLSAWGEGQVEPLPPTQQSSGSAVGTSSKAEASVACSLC

SMILES	pKi [1]	pIC50 [5]	other results
CN1C[C@@H](COc2ccc(C(=O)Nc3cccc(CC(=O)O)c3)c(Cl)c2)Oc2ccccc21	5.57	–	–
Cc1cc(OC[C@@H]2CN(C)c3ccccc3O2)ccc1C(=O)Nc1cc(CC(=O)O)ccc1Cl	5.74	–	solubility kinetic [2]: 129 µg/mL (≈ 268 µM)
Cc1cc(OC[C@@H]2CN(C)c3ccccc3O2)ccc1C(=O)Nc1cc(CC(=O)O)ccc1F	< 5.00	–	–
Cc1ccc(CC(=O)O)cc1NC(=O)c1ccc(OC[C@@H]2CN(C)c3ccccc3O2)cc1Cl	5.85	–	–
CN1C[C@@H](COc2ccc(C(=O)Nc3cc(CC(=O)O)ccc3Cl)c(Cl)c2)Oc2ccccc21	–	–	pIC50 [3]: < 7.30
CN1C[C@@H](COc2ccc(C(=O)n3ccc4c(CC(=O)O)cccc43)cc2)Oc2ccccc21	5.60	–	pKi [4]: 5.77
Cc1c(OC[C@@H]2CN(C)c3ccccc3O2)ccc(C(=O)Nc2cccc(CC(=O)O)c2)c1C	< 5.00	7.66	–
Cc1cc(C(=O)Nc2cccc(CC(=O)O)c2)c(C)cc1OC[C@@H]1CN(C)c2ccccc2O1	< 5.00	7.55	–
Cc1cc(OC[C@@H]2CN(C)c3ccccc3O2)cc(C)c1C(=O)Nc1cccc(CC(=O)O)c1	< 5.00	8.46	–
Cc1ccc(CC(=O)O)cc1NC(=O)c1ccc(OC[C@@H]2CN(C)c3ccccc3O2)c(C)c1C	5.28	7.92	–
Cc1ccc(CC(=O)O)cc1NC(=O)c1cc(C)c(OC[C@@H]2CN(C)c3ccccc3O2)cc1C	5.59	8.24	–
Cc1ccc(CC(=O)O)cc1NC(=O)c1c(C)cc(OC[C@@H]2CN(C)c3ccccc3O2)cc1C	< 5.00	8.32	–
Cc1c(OC[C@@H]2CN(C)c3ccccc3O2)ccc(C(=O)Nc2cc(CC(=O)O)ccc2Cl)c1C	5.46	7.27	pKi [4]: 7.55
Cc1cc(C(=O)Nc2cc(CC(=O)O)ccc2Cl)c(C)cc1OC[C@@H]1CN(C)c2ccccc2O1	5.74	8.29	solubility kinetic [2]: 17 µg/mL (≈ 34.3 µM)
Cc1cc(OC[C@@H]2CN(C)c3ccccc3O2)cc(C)c1C(=O)Nc1cc(CC(=O)O)ccc1Cl	< 5.00	8.12	Cmax [6]: 930 ng/mL; half-life [7]: 6.2 h; bioavailability [8]: 72%; inhibition in vivo at 1 mg/kg [9]: 46%; Vd [10]: 0.622 L/kg; pKi [4]: 8.19; pIC50 [3]: 8.36; AUC(0-inf) [11]: 11300 ng·h/mL; AUC(0-inf) [12]: 8120 ng·h/mL; half-life [13]: 5.8 h; clearance [14]: 1.6 mL/min/kg; inhibition in vivo at 0.1 mg/kg [15]: 55%; solubility kinetic [2]: 407 µg/mL (≈ 822 µM)
Cc1cc(OC[C@@H]2COc3ccccc3O2)cc(C)c1C(=O)Nc1cc(CC(=O)O)ccc1Cl	< 5.00	8.37	–
Cc1cc(OC[C@@H]2COc3ccccc32)cc(C)c1C(=O)Nc1cc(CC(=O)O)ccc1Cl	< 5.00	8.82	–
Cc1cc(OC[C@@H]2Cc3ccccc3O2)cc(C)c1C(=O)Nc1cc(CC(=O)O)ccc1Cl	< 5.00	7.85	–
Cc1cc(OCC2Oc3ccccc3O2)cc(C)c1C(=O)Nc1cc(CC(=O)O)ccc1Cl	< 5.00	7.57	–
CN1C[C@@H](COc2ccc(C(=O)Nc3cc(C(C)(C)C(=O)O)ccc3Cl)c(Cl)c2)Oc2ccccc21	5.48	8.15	pIC50 [3]: 6.55; solubility kinetic [2]: 139 µg/mL (≈ 263 µM)
Cc1cc(C(=O)Nc2cc(C(C)(C)C(=O)O)ccc2Cl)c(C)cc1OC[C@@H]1CN(C)c2ccccc2O1	5.48	7.37	pIC50 [3]: 7.49
Cc1cc(C(=O)Nc2cc(C3(C(=O)O)CC3)ccc2Cl)c(C)cc1OC[C@@H]1CN(C)c2ccccc2O1	5.77	7.59	pIC50 [3]: 7.72
Cc1cc(OC[C@@H]2CN(C)c3ccccc3O2)cc(C)c1C(=O)Nc1cc(C2(C(=O)O)CC2)ccc1Cl	< 5.00	9.00	solubility kinetic [2]: 321 µg/mL (≈ 616 µM)
CN1C[C@@H](COc2ccc(C(=O)Nc3cc(C(F)(F)C(=O)O)ccc3Cl)c(Cl)c2)Oc2ccccc21	6.28	7.85	–
Cc1ccc2c(c1)[C@H](COc1cc(C)c(C(=O)Nc3cc(CC(=O)O)ccc3Cl)c(C)c1)CO2	< 5.00	7.62	–
Cc1cc2c(CC(=O)O)cccc2n1C(=O)c1ccc(OC[C@@H]2CN(C)c3ccccc3O2)cc1	–	–	pIC50 [3]: 7.24; inhibition in vivo at 0.1 mg/kg [15]: 67%; solubility kinetic [2]: 8.2 µg/mL (≈ 17.4 µM)
